Assay results: ChEMBL document CHEMBL1144391, “New pyrazolo[1',5':1,6]pyrimido[4,5-d]pyridazin-4(3H)-ones as potent and selective PDE5 inhibitors” (Bioorg Med Chem Lett, 2005)

What was measured:
[1] = target: T1, Phosphodiesterase 6 (Bos taurus) (UniProt P23439+P16586+P11541+P22571+P04972+Q95142); test: Percentage inhibition of bovine Phosphodiesterase 6 at 2 uM (n=2-3); format: protein assay
In short: (§1)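 Enzyme purified from bovine retinas; cyclic nucleotide phosphodiesterase activity measured by a two-step procedure. Values are either IC50 or percent inhibition at the single test concentration stated.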

[2] = target: T2, cGMP-specific 3',5'-cyclic phosphodiesterase (Homo sapiens, UniProt O76074); test: Inhibition of human Phosphodiesterase 5 (n=2-3)
[3] = target: T2, cGMP-specific 3',5'-cyclic phosphodiesterase; test: Percentage inhibition of human Phosphodiesterase 5 at 2 uM (n=2-3)
In short: (§2)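 Phosphodiesterase 5 purified from human platelets; activity measured by a two-step cyclic nucleotide phosphodiesterase procedure. Percent inhibition recorded at the single stated concentration.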

Phosphodiesterase 6 = test: Inhibition of bovine Phosphodiesterase 6 (n=2-3); format: protein assay, Bos taurus
[4] = target: T1, Phosphodiesterase 6 (Bos taurus); test: Percentage inhibition of bovine Phosphodiesterase 6 at 0.2 uM (n=2-3); format: protein assay; in short: as §1
[5] = target: T2, cGMP-specific 3',5'-cyclic phosphodiesterase; test: Percentage inhibition of human Phosphodiesterase 5 at 20 uM (n=2-3); in short: as §2
[6] = Half-life was observed; format: ADME
[7] = target: T2, cGMP-specific 3',5'-cyclic phosphodiesterase; test: Percentage inhibition of human Phosphodiesterase 5 at 0.2 uM (n=2-3); in short: as §2

| inhibition [1] [%] | IC50 [2] [nM] | SMILES | further results |
| --- | --- | --- | --- |
| 25 | 160 | Cc1nn(Cc2ccccc2)c(=O)c2nc(C)n3nc(-c4ccccc4)cc3c12 | – |
| 17.7 | 180 | Cc1nn(Cc2ccccc2)c(=O)c2nc(-c3cccnc3)n3nc(-c4ccccc4)cc3c12 | – |
| 13.6 | – | Cc1nn(Cc2ccccc2)c(=O)c2nc(Cc3ccccc3)n3nc(-c4ccccc4)cc3c12 | inhibition [3]: 22.5% |
| 34.6 | 39 | CCC(C)c1nc2c(=O)n(Cc3ccccc3)nc(C)c2c2cc(-c3ccccn3)nn12 (centres undefined) | – |
| 53.3 | 100 | COCc1nc2c(=O)n(Cc3ccccc3)nc(C)c2c2cc(-c3ccccc3)nn12 | – |
| – | 1100 | Cc1nn(Cc2ccc(N)cc2)c(=O)c2nc(C)n3nc(-c4ccccc4)cc3c12 | IC50 (Phosphodiesterase 6): 2000 nM |
| – | 90 | Cc1nn(Cc2ccccc2)c(=O)c2nc(CCCCC(=O)O)n3nc(-c4ccccc4)cc3c12 | IC50 (Phosphodiesterase 6): 63 nM |
| 66.9 | 59 | CCC(C)c1nc2c(=O)n(Cc3cccc(OP(=O)(O)O)c3)nc(C)c2c2cc(-c3ccccc3)nn12 (centres undefined) | – |
| – | – | Cc1nn(Cc2ccccc2)c(=O)c2nc(C)n3nc(-c4ccc([N+](=O)[O-])cc4)cc3c12 | inhibition [4]: 14.4%; inhibition [5]: 65.5% |
| 20.4 | 450 | Cc1nn(Cc2ccccc2)c(=O)c2nc(Cc3ccncc3)n3nc(-c4ccccc4)cc3c12 | – |
| – | – | Cc1nn(Cc2ccccc2)c(=O)c2nc(C)n3nc(-c4ccc5c(c4)OCO5)cc3c12 | IC50 (Phosphodiesterase 6): 78000 nM |
| 10.4 | – | Cc1nn(Cc2ccc([N+](=O)[O-])cc2)c(=O)c2nc(C)n3nc(-c4ccccc4)cc3c12 | inhibition [5]: 65.9% |
| – | 320 | Cc1nn(Cc2ccccc2)c(=O)c2nc(/C=C/C(=O)O)n3nc(-c4ccccc4)cc3c12 | IC50 (Phosphodiesterase 6): 580 nM |
| -4.8 | – | Cc1nn(Cc2ccccc2)c(=O)c2nc(-c3ccncc3)n3nc(-c4ccccc4)cc3c12 | inhibition [3]: 69% |
| – | 430 | Cc1nn(Cc2ccccc2)c(=O)c2nc(CCC(=O)O)n3nc(-c4ccccc4)cc3c12 | IC50 (Phosphodiesterase 6): 590 nM |
| – | 270 | Cc1nn(Cc2ccccc2)c(=O)c2nc(C)n3nc(-c4ccccn4)cc3c12 | IC50 (Phosphodiesterase 6): 10000 nM |
| 42.5 | 34 | CCC(C)c1nc2c(=O)n(Cc3ccccc3)nc(C)c2c2cc(-c3ccccc3)nn12 (centres undefined) | – |

| inhibition [1] [%] | IC50 [2] [nM] | SMILES | further results |
| --- | --- | --- | --- |
| – | – | Cc1ccccc1-c1nc2c(=O)n(Cc3ccccc3)nc(C)c2c2cc(-c3ccccc3)nn12 | inhibition [3]: 55.1% |
| 37.4 | 67 | CCC(CC)c1nc2c(=O)n(Cc3ccccc3)nc(C)c2c2cc(-c3ccccc3)nn12 | – |
| 4.5 | 920 | Cc1nn(Cc2ccccc2)c(=O)c2nc(C)n3nc(-c4ccc(N)cc4)cc3c12 | – |
| 38.1 | 100 | CSCc1nc2c(=O)n(Cc3ccccc3)nc(C)c2c2cc(-c3ccccc3)nn12 | – |
| – | – | CN1CC(=O)N2[C@H](c3ccc4c(c3)OCO4)c3[nH]c4ccccc4c3C[C@@H]2C1=O | half-life [6]: > 17 h |
| – | 230 | Cc1nn(Cc2cccc(OP(=O)(O)O)c2)c(=O)c2nc(C)n3nc(-c4ccccc4)cc3c12 | inhibition [4]: 28.6% |
| 19.2 | – | Cc1nn(Cc2ccccc2)c(=O)c2nc(CC3CCCCC3)n3nc(-c4ccccc4)cc3c12 | inhibition [3]: 33.6% |
| 4.2 | – | Cc1nn(Cc2ccccc2)c(=O)c2nc(CC3CCCC3)n3nc(-c4ccccc4)cc3c12 | inhibition [3]: 18.2% |
| – | 3100 | Cc1nn(CC2CCCCC2)c(=O)c2nc(C)n3nc(-c4ccccc4)cc3c12 | IC50 (Phosphodiesterase 6): 11000 nM |
| 11.5 | 75 | Cc1cccc(-c2nc3c(=O)n(Cc4ccccc4)nc(C)c3c3cc(-c4ccccc4)nn23)c1 | – |
| – | 980 | Cc1nn(Cc2ccccc2)c(=O)c2nc(CCc3ccccc3)n3nc(-c4ccccc4)cc3c12 | IC50 (Phosphodiesterase 6): 30000 nM |
| – | 30 | Cc1nn(Cc2ccccc2)c(=O)c2nc(CCCC(=O)O)n3nc(-c4ccccc4)cc3c12 | IC50 (Phosphodiesterase 6): 110 nM |
| 45 | 350 | CCOCc1nc2c(=O)n(Cc3ccccc3)nc(C)c2c2cc(-c3ccccc3)nn12 | – |
| – | – | Cc1nn(-c2ccccc2)c(=O)c2nc(C)n3nc(-c4ccccc4)cc3c12 | inhibition [4]: 3.7%; inhibition [7]: 11.9% |
| 21.3 | 81 | Cc1nn(Cc2ccccc2)c(=O)c2nc(-c3ccccn3)n3nc(-c4ccccc4)cc3c12 | – |
| – | – | Cc1nn(Cc2ccccc2)c(=O)c2nc(C)n3nc(C(C)(C)C)cc3c12 | inhibition [3]: 31% |
| – | 81 | Cc1nn(Cc2ccccc2)c(=O)c2nc(-c3ccccc3)n3nc(-c4ccccc4)cc3c12 | IC50 (Phosphodiesterase 6): 2800 nM |
